{
  "source": "ChEMBL document CHEMBL3763019",
  "about": "“Discovery of benzenesulfonamide derivatives as potent PI3K/mTOR dual inhibitors with in vivo efficacies against hepatocellular carcinoma” (Bioorg Med Chem, 2016)",
  "assay_type_in_all_cases": "functional",
  "key": {"[1]": {"test": "Antiproliferative activity against human RPMI8226 cells incubated for 48 hrs by sulforhodamine B assay", "conditions": "RPMI-8226, 48 h"}, "[2]": {"test": "Antiproliferative activity against human Hs 578T cells incubated for 48 hrs by sulforhodamine B assay"}, "[3]": {"tested_on": "NCI-H460", "test": "Antiproliferative activity against human NCI-H460 cells incubated for 48 hrs by sulforhodamine B assay", "conditions": "NCI-H460, 48 h", "how_it_was_run": "(§1)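 Run externally by the US National Cancer Institute as part of its 60 human cancer cell line cytotoxicity screen (NCI-60).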"}, "[4]": {"tested_on": "SK-MEL-2", "test": "Antiproliferative activity against human SK-MEL-2 cells incubated for 48 hrs by sulforhodamine B assay", "conditions": "SK-MEL-2, 48 h", "how_it_was_run": "as §1"}, "[5]": {"test": "Antiproliferative activity against human HL-60(TB) cells incubated for 48 hrs by sulforhodamine B assay", "conditions": "HL-60, 48 h"}, "[6]": {"test": "Antiproliferative activity against human HCT15 cells incubated for 48 hrs by sulforhodamine B assay", "conditions": "HCT-15, 48 h", "how_it_was_run": "as §1"}, "[7]": {"test": "Antiproliferative activity against human SW620 cells incubated for 48 hrs by sulforhodamine B assay", "conditions": "SW-620, 48 h", "how_it_was_run": "as §1"}, "[8]": {"tested_on": "MDA-MB-468", "test": "Antiproliferative activity against human MDA-MB-468 cells incubated for 48 hrs by sulforhodamine B assay", "conditions": "MDA-MB-468, 48 h", "how_it_was_run": "as §1"}, "[9]": {"test": "Antiproliferative activity against human PC3 cells incubated for 48 hrs by sulforhodamine B assay", "conditions": "PC-3, 48 h", "how_it_was_run": "as §1"}, "[10]": {"test": "Antiproliferative activity against human OVCAR8 cells incubated for 48 hrs by sulforhodamine B assay", "conditions": "OVCAR-8, 48 h", "how_it_was_run": "as §1"}, "[11]": {"test": "Antiproliferative activity against human LOXIMVI cells incubated for 48 hrs by sulforhodamine B assay", "conditions": "LOX IMVI", "how_it_was_run": "as §1"}, "[12]": {"conditions": "read-out: pLC50 (the source's name) (converted)"}},
  "data": [
    {"smiles": "COc1ncc(-c2ccc3nccc(C#CCN4CCN(S(C)(=O)=O)CC4)c3c2)cc1NS(=O)(=O)c1ccc(F)cc1F", "values": [
      {"measurement": "GI50", "setting": "[1]", "value": 263, "unit": "nM"},
      {"measurement": "TGI", "setting": "[1]; read-out: pTGI (converted)", "value": 1450, "unit": "nM"},
      {"measurement": "GI50", "setting": "[2]", "value": 18.6, "unit": "nM"},
      {"measurement": "CC50", "setting": "[2]; [12]", "value": "> 100000", "unit": "nM"},
      {"measurement": "GI50", "setting": "[3]", "value": 51.3, "unit": "nM"},
      {"measurement": "CC50", "setting": "[3]; [12]", "value": 30900, "unit": "nM"},
      {"measurement": "TGI", "setting": "[3]; read-out: pTGI (converted)", "value": 2140, "unit": "nM"},
      {"measurement": "GI50", "setting": "[4]", "value": 110, "unit": "nM"},
      {"measurement": "CC50", "setting": "[4]; [12]", "value": 26300, "unit": "nM"},
      {"measurement": "TGI", "setting": "[4]; read-out: pTGI (converted)", "value": 871, "unit": "nM"},
      {"measurement": "GI50", "setting": "[5]", "value": 19.5, "unit": "nM"},
      {"measurement": "CC50", "setting": "[5]; [12]", "value": "> 100000", "unit": "nM"},
      {"measurement": "TGI", "setting": "[5]; read-out: pTGI (converted)", "value": 1450, "unit": "nM"},
      {"measurement": "GI50", "setting": "[6]", "value": 55, "unit": "nM"},
      {"measurement": "CC50", "setting": "[6]; [12]", "value": 6610, "unit": "nM"},
      {"measurement": "TGI", "setting": "[6]; read-out: pTGI (converted)", "value": 1350, "unit": "nM"},
      {"measurement": "GI50", "setting": "[7]", "value": 229, "unit": "nM"},
      {"measurement": "CC50", "setting": "[7]; [12]", "value": 6920, "unit": "nM"},
      {"measurement": "TGI", "setting": "[7]; read-out: pTGI (converted)", "value": 1950, "unit": "nM"},
      {"measurement": "GI50", "setting": "[8]", "value": 17, "unit": "nM"},
      {"measurement": "CC50", "setting": "[8]; [12]", "value": 1380, "unit": "nM"},
      {"measurement": "TGI", "setting": "[8]; read-out: pTGI (converted)", "value": 85.1, "unit": "nM"},
      {"measurement": "GI50", "setting": "[9]", "value": 63.1, "unit": "nM"},
      {"measurement": "CC50", "setting": "[9]; [12]", "value": 36300, "unit": "nM"},
      {"measurement": "TGI", "setting": "[9]; read-out: pTGI (converted)", "value": 10200, "unit": "nM"},
      {"measurement": "GI50", "setting": "[10]", "value": 251, "unit": "nM"},
      {"measurement": "CC50", "setting": "[10]; [12]", "value": 67600, "unit": "nM"},
      {"measurement": "TGI", "setting": "[10]; read-out: pTGI (converted)", "value": 10700, "unit": "nM"},
      {"measurement": "GI50", "setting": "[11]", "value": 81.3, "unit": "nM"},
      {"measurement": "CC50", "setting": "[11]; [12]", "value": 5620, "unit": "nM"},
      {"measurement": "TGI", "setting": "[11]; read-out: pTGI (converted)", "value": 1350, "unit": "nM"}
    ]}
  ]
}
